{
  "source": "ChEMBL document CHEMBL5653605",
  "about": "“Reduced VEGF production, angiogenesis, and vascular regrowth contribute to the antitumor properties of dual mTORC1/mTORC2 inhibitors” (Cancer Res, 2011)",
  "key": {"mTORC1": {"biological_target": "mTORC1 (Homo sapiens, UniProt P42345)", "assay": "Competitive inhibition of mTORC1 immunoprecipitated from human HeLa cells using His-tagged 4E-BP1 as substrate incubated for 30 mins in presence of ATP by chemiluminescence based ELISA", "in_short": "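Native mTORC1 or mTORC2 complex immunoprecipitated from HeLa lysates; kinase reaction run at 1 mM ATP.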"}, "[1]": {"biological_target": "T1, Serine/threonine-protein kinase mTOR (Homo sapiens, UniProt P42345)", "assay": "Inhibition of mTOR (unknown origin)"}, "[2]": {"biological_target": "Phosphatidylinositol 4,5-bisphosphate 3-kinase catalytic subunit alpha isoform (Homo sapiens, UniProt P42336)", "sequence (P42336 whole entry, canonical isoform)": "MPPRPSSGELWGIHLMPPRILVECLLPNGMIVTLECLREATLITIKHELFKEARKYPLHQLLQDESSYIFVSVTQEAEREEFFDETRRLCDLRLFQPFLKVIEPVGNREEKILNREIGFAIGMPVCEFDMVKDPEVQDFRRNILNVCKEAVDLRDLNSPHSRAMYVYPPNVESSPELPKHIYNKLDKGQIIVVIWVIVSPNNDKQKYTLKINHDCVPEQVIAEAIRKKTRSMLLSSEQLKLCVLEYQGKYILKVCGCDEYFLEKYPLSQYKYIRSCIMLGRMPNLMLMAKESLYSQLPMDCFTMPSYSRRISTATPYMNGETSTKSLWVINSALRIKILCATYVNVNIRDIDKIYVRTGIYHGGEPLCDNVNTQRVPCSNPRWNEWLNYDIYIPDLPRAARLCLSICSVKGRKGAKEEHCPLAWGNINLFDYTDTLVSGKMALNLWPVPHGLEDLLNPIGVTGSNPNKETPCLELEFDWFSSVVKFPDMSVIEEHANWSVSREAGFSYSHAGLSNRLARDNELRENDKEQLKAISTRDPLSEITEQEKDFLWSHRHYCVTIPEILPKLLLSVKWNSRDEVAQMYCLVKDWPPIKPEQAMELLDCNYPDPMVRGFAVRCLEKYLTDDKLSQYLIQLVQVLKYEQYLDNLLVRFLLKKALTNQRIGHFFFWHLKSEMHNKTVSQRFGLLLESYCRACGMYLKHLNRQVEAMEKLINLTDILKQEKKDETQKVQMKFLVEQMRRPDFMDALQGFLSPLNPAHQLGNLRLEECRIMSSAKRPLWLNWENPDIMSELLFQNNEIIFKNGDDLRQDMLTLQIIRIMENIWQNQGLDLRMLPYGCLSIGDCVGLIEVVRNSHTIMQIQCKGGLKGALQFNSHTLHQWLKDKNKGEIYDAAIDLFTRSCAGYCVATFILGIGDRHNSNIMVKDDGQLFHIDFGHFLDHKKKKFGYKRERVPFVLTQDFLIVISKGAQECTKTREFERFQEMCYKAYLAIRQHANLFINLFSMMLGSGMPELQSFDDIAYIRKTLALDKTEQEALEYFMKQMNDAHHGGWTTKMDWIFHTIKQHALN", "assay": "Inhibition of PI3Kalpha (unknown origin) in presence of ATP by HTRF assay"}, "[3]": {"biological_target": "T2, Phosphatidylinositol 4,5-bisphosphate 3-kinase catalytic subunit gamma isoform (Homo sapiens, UniProt P48736)", "assay": "Inhibition of PI3Kgamma (unknown origin) in presence of ATP by HTRF assay", "in_short": "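PI3K activity by HTRF assay at […] ATP.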"}, "[4]": {"biological_target": "RAC-alpha serine/threonine-protein kinase (Homo sapiens) (UniProt P31749)", "sequence (P31749 whole entry)": "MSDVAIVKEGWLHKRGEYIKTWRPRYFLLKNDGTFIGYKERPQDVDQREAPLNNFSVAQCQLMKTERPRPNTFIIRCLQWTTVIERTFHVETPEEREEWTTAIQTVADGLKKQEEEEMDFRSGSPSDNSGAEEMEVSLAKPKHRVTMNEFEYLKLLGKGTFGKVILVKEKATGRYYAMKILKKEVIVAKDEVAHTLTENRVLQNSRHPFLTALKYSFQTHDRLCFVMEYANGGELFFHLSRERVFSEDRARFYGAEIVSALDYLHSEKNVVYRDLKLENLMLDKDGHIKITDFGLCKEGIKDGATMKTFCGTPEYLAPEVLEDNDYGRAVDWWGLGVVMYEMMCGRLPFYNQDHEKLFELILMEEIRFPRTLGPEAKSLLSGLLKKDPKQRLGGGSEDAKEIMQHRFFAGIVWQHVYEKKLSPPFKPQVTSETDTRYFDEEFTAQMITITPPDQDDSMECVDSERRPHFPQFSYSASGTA", "assay": "Inhibition of AKT phosphorylation at Ser 473 site in serum deprived/insulin stimulated human OVCAR-3 cells harboring PTEN and wild type PI3K preincubated for 2 hrs followed by insulin stimulation and measured immediately by Western blot analysis", "assay_type": "cell-based", "conditions": "dose 0.001-10 µM"}, "[5]": {"biological_target": "Proline-rich AKT1 substrate 1 (Homo sapiens) (UniProt Q96B36)", "assay": "Inhibition of PRAS40 phosphorylation at Ser 246 residue in serum deprived/insulin stimulated human OVCAR-3 cells harboring PTEN and wild type PI3K preincubated for 2 hrs followed by insulin stimulation and measured immediately by Western blot analysis", "assay_type": "cell-based", "conditions": "dose 0.001-10 µM"}, "OVCAR-3 [6]": {"system": "OVCAR-3", "assay": "(§1) Inhibition of S6K phosphorylation at 235/236 residues in serum deprived/insulin stimulated human OVCAR-3 cells harboring PTEN and wild type PI3K at 0.001 to 10 uM preincubated for 2 hrs followed by insulin stimulation and measured immediately by Western blot analysis", "assay_type": "cell-based", "conditions": "dose 0.001-10 µM"}, "OVCAR-3 [7]": {"system": "OVCAR-3", "assay": "as §1, with “S6K” for “S6K phosphorylation”, “PI3K assessed as inhibition of s6 substrate phosphorylation at […] residue” for “PI3K”", "assay_type": "cell-based", "conditions": "dose 0.001-10 µM"}, "GEO": {"system": "GEO", "assay": "Antitumor activity against human GEO cells xenografted in nu/nu CD-1 mouse assessed as slower tumor growth at 75 mg/kg administered twice a day for 14 days and measured twice weekly", "assay_type": "functional, organism-based", "conditions": "time 14.0 day"}, "Mus musculus": {"system": "Mus musculus", "assay": "In vivo inhibition of 4E-BP1 phosphorylation in RIP-Tag2 mouse with pancreatic islet cell carcinoma 75 mg/kg, po bid administered via gavage and measured after 7 days by immunohistochemistry", "assay_type": "functional, organism-based", "conditions": "time 7.0 day", "in_short": "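RIP-Tag2 mice aged 9–10 weeks dosed 75 mg/kg BID by gavage for 7 days, vehicle Labrifil or water; perfusion fixation, 60–80 µm tumor sections immunostained for phospho-4E-BP1, phospho-Akt or phospho-S6K with CD31; fluorescence/confocal imaging; 3–8 mice per group.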"}, "[8]": {"system": "Pancreatic islet cell carcinoma", "assay": "Antitumor activity against pancreatic islet cell carcinoma in RIP-Tag2 mouse assessed as induction of apoptosis by measuring caspase-3 activation at 75 mg/kg, po bid administered via gavage and measured after 7 days by immunohistochemistry analysis", "assay_type": "functional, organism-based", "conditions": "time 7.0 day", "in_short": "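RIP-Tag2 mice aged 9–10 weeks dosed by gavage BID for 7 days; vehicle Labrifil or water. Mice fixed by vascular perfusion, tumors cut into 60–80 µm sections. Proliferating cells stained for phospho-histone H3 and apoptotic cells for activated caspase-3. Sections imaged by fluorescence/confocal microscopy. Body weight checked daily, fluids given if loss exceeded 10%. 3–8 mice per group, SEM, ANOVA with Fisher PLSD.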"}, "[9]": {"system": "Pancreatic islet cell carcinoma", "assay": "(§2) Antitumor activity against pancreatic islet cell carcinoma in RIP-Tag2 mouse assessed as reduction in VEGF production by measuring reduction in fluorescence in entire tumor at 75 mg/kg, po bid administered via gavage and measured after 1 day by immunohistochemical staining based confocal microscopic analysis relative to control", "assay_type": "functional", "design": "scale not given: the % may be the effect or the level left", "in_short": "(§3)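 Treatment began in RIP-Tag2 mice at 9–10 weeks: 75 mg/kg gavage BID for 1, 4 or 7 days, or 20 mg/kg ip QD for 7 days; vehicle Labrifil or water. Tissue fixed by vascular perfusion and 60–80 µm sections stained for VEGF with CD31. VEGF fluorescence intensity measured over whole tumor, tumor cells, or tumor vessels. 3–8 mice/group; ANOVA, Fisher PLSD.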"}, "[10]": {"system": "Pancreatic islet cell carcinoma", "assay": "as §2, with “4 days” for “1 day”", "assay_type": "functional", "design": "scale not given: the % may be the effect or the level left", "conditions": "time 4 day", "in_short": "as §3"}, "[11]": {"system": "Pancreatic islet cell carcinoma", "assay": "(§4) Antitumor activity against pancreatic islet cell carcinoma in RIP-Tag2 mouse assessed as reduction in VEGF production by measuring reduction in tumor cell associated fluorescence intensity at 75 mg/kg, po bid administered via gavage and measured after 7 days by immunohistochemical staining based confocal microscopic analysis relative to control", "assay_type": "functional", "design": "scale not given: the % may be the effect or the level left", "conditions": "time 7 day", "in_short": "as §3"}, "[12]": {"system": "Pancreatic islet cell carcinoma", "assay": "as §4, with “tumor vessels” for “tumor cell”, “after 1 to” for “after”", "assay_type": "functional", "design": "scale not given: the % may be the effect or the level left", "conditions": "time 1-7 day", "in_short": "as §3"}, "[13]": {"system": "Pancreatic islet cell carcinoma", "assay": "Antitumor activity against pancreatic islet cell carcinoma in RIP-Tag2 mouse assessed as reduction in VEGF-B expression at 75 mg/kg, po bid administered via gavage and measured after 1 to 7 days by immunoprecipitation based densitometric analysis", "assay_type": "functional, organism-based", "conditions": "time 1-7 day", "in_short": "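VEGF in tumor lysates from treated RIP-Tag2 mice (9–10 weeks old at start; 75 mg/kg gavage BID or 20 mg/kg ip QD) measured with mouse angiogenesis antibody arrays, read as pixel density. 3–8 mice/group, SEM; ANOVA with Fisher PLSD.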"}, "[14]": {"system": "Pancreatic islet cell carcinoma", "assay": "Antivascular activity against pancreatic islet cell carcinoma in RIP-Tag2 mouse assessed as reduction in CD31-positive tumor blood vessels at 75 mg/kg, po bid administered via gavage and measured after 1 to 4 days by immunohistochemical staining based fluorescence microscopic analysis", "assay_type": "functional, organism-based", "conditions": "time 1-4 day"}, "[15]": {"system": "Pancreatic islet cell carcinoma", "assay": "Antivascular activity against pancreatic islet cell carcinoma in RIP-Tag2 mouse assessed as appearance of empty basement membrane sleeves at 75 mg/kg, po bid administered via gavage and measured after 7 days by immunohistochemical staining based fluorescence microscopic analysis", "assay_type": "functional, organism-based", "conditions": "time 7.0 day", "in_short": "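For 7 days, RIP-Tag2 mice, 9–10 weeks old, received 75 mg/kg gavage BID, 200 mg/kg gavage QD, or 20 mg/kg ip QD. Perfusion-fixed tumors cut at 60–80 µm and stained for CD31 and type IV collagen basement membrane. Vessel area density from fluorescence images with threshold 30–50; sprouts and empty basement membrane sleeves examined by confocal microscopy. 3–8 mice/group; ANOVA, Fisher PLSD.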"}, "[16]": {"biological_target": "T1, Serine/threonine-protein kinase mTOR", "assay": "Inhibition of mTOR (unknown origin) assessed as reduction in 4E-BP1 phosphorylation by cell based assay"}, "[17]": {"biological_target": "Vascular endothelial growth factor receptor 2 (Homo sapiens, UniProt P35968)", "sequence (P35968 whole entry)": "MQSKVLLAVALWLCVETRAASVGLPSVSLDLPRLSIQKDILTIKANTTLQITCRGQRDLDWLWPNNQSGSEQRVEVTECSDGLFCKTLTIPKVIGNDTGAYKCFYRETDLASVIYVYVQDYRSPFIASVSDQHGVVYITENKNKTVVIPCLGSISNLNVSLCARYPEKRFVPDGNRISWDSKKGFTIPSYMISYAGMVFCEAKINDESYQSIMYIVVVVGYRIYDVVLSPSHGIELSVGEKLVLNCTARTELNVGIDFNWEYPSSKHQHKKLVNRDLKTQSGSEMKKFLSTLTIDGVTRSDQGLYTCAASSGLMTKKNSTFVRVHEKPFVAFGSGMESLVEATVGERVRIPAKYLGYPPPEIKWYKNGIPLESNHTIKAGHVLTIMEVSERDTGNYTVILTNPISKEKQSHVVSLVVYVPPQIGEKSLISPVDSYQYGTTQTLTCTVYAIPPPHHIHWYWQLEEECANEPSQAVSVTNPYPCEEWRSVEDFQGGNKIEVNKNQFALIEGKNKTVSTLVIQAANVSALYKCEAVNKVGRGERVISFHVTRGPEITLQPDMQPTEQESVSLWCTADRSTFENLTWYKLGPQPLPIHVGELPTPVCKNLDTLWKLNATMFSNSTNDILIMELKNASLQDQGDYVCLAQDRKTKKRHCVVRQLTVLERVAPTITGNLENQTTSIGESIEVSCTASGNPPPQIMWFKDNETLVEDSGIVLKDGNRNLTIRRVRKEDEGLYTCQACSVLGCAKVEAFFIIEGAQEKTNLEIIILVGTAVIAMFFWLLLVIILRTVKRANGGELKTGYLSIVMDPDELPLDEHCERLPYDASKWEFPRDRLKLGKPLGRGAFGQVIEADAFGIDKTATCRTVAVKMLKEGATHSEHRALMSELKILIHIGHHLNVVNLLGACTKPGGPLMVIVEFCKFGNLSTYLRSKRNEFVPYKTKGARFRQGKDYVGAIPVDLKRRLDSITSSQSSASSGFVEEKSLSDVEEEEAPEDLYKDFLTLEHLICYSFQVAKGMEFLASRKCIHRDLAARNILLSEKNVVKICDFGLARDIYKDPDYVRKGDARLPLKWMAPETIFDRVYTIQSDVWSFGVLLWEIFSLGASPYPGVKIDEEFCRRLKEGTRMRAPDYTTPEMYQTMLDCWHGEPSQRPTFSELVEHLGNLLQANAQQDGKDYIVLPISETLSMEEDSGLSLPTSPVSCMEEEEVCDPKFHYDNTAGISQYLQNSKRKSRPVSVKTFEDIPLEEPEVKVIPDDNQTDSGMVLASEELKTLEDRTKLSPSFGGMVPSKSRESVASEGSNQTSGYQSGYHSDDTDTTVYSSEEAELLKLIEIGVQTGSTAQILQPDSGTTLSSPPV", "assay": "Inhibition of VEGFR2 phosphorylation (unknown origin) by cell based assay"}, "Ephrin type-A receptor 2": {"biological_target": "Ephrin type-A receptor 2 (Homo sapiens, UniProt P29317)", "sequence (P29317 whole entry)": "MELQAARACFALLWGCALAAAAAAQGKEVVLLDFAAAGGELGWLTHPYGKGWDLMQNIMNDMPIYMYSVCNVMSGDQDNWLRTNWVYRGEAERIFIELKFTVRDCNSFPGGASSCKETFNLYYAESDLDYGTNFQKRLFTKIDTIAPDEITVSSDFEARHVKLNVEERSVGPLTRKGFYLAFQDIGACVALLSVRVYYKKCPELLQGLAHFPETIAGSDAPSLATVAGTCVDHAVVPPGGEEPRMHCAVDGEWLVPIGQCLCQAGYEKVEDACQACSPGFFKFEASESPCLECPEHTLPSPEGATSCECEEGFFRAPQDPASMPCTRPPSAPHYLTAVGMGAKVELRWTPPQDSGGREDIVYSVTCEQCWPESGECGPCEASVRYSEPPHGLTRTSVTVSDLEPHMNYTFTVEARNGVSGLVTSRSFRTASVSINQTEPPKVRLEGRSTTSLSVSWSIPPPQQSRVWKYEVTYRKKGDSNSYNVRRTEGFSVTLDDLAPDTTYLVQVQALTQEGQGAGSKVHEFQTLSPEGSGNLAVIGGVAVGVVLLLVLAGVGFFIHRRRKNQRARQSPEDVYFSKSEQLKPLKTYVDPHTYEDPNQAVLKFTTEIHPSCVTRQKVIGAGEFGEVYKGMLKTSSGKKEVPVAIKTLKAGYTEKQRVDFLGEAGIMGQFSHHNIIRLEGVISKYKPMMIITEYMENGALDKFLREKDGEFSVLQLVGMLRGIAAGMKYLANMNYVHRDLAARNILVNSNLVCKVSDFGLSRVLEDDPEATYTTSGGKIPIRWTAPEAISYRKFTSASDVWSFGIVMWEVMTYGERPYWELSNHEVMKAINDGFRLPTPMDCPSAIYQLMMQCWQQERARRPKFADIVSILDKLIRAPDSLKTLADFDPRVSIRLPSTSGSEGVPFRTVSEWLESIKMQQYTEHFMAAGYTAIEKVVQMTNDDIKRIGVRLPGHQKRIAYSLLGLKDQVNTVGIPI", "assay": "Inhibition of EphA2 phosphorylation (unknown origin) by cell based assay"}, "[18]": {"biological_target": "T2, Phosphatidylinositol 4,5-bisphosphate 3-kinase catalytic subunit gamma isoform", "assay": "Inhibition of PI3Kgamma (unknown origin) at 3 uM by Ambit Kinomescan assay relative to control"}, "[19]": {"biological_target": "Mitogen-activated protein kinase 10 (Homo sapiens) (UniProt P53779)", "sequence (P53779 whole entry)": "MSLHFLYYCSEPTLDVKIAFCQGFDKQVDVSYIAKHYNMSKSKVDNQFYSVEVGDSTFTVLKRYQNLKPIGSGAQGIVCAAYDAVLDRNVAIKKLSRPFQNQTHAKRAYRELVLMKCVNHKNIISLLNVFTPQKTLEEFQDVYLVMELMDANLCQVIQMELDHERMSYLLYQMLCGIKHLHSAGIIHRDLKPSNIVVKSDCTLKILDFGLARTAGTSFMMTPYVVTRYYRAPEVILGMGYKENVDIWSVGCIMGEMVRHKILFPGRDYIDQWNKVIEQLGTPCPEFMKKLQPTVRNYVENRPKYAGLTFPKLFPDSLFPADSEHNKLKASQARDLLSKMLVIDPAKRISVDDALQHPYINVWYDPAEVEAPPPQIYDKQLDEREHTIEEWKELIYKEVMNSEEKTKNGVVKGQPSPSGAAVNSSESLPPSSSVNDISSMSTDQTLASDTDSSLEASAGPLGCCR", "assay": "Inhibition of JNK3 (unknown origin)"}},
  "note": "The source made the active and inactive calls.",
  "data": [
    {"smiles": "Nc1nccn2c1c(-c1cc3cccc(Cl)c3[nH]1)nc2[C@H]1CC[C@H](C(=O)O)CC1", "values": [
      {"measurement": "IC50", "setting": "mTORC1", "value": 0.029, "unit": "µM"},
      {"measurement": "IC50", "setting": "[1]", "value": 0.011, "unit": "µM"},
      {"measurement": "IC50", "setting": "[2]", "value": 0.19, "unit": "µM"},
      {"measurement": "IC50", "setting": "[3]", "value": 0.46, "unit": "µM"},
      {"measurement": "inhibition", "setting": "[4]", "value": "Dose-Dependent Effect"},
      {"measurement": "inhibition", "setting": "[5]", "value": "Dose-Dependent Effect"},
      {"measurement": "inhibition", "setting": "OVCAR-3 [6]", "value": "Active"},
      {"measurement": "inhibition", "setting": "OVCAR-3 [7]", "value": "Active"},
      {"measurement": "Activity", "setting": "GEO", "value": "Active"},
      {"measurement": "inhibition", "setting": "Mus musculus", "value": "Active"},
      {"measurement": "Activity", "setting": "[8]", "value": "Active"},
      {"measurement": "Activity", "setting": "[9]", "value": 12, "unit": "%"},
      {"measurement": "Activity", "setting": "[10]", "value": 48, "unit": "%"},
      {"measurement": "Activity", "setting": "[11]", "value": 65, "unit": "%"},
      {"measurement": "Activity", "setting": "[12]", "value": 48, "unit": "%"},
      {"measurement": "Activity", "setting": "[13]", "value": "inactive"},
      {"measurement": "Activity", "setting": "[14]", "value": "inactive"},
      {"measurement": "Activity", "setting": "[15]", "value": "inactive"},
      {"measurement": "IC50", "setting": "[16]", "value": 1.1, "unit": "µM"},
      {"measurement": "IC50", "setting": "[17]", "value": "> 40", "unit": "µM"},
      {"measurement": "IC50", "setting": "Ephrin type-A receptor 2", "value": "> 40", "unit": "µM"},
      {"measurement": "inhibition", "setting": "[18]", "value": "> 90", "unit": "%"},
      {"measurement": "inhibition", "setting": "[19]", "value": "Active"}
    ]}
  ]
}
